In ChEMBL document CHEMBL2062435, “Synthesis and in vitro antibacterial activity of gemifloxacin derivatives containing a substituted benzyloxime moiety” (2012):

Experiments:
Assay type in all cases: functional
[1] = test system: Staphylococcus aureus; test: Antimicrobial activity against Staphylococcus aureus ATCC […] after 18-24 hrs by two-fold serial dilution method
Outline: (§1)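 Agar-medium twofold serial dilution against Gram-positive and Gram-negative strains; MIC taken as the lowest compound concentration giving complete inhibition of bacterial growth after incubation at 35 °C for 18-24 h.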

[2] = test system: Staphylococcus aureus; test: Antimicrobial activity against extended spectrum beta-lactamases-producing methicillin-resistant Staphylococcus aureus 10-11 after 18-24 hrs by two-fold serial dilution method
Outline: (§2)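 Agar twofold serial dilution MIC against clinical isolates. MIC was taken as the lowest concentration giving complete inhibition of bacterial growth after incubation at 35 °C for 18-24 h.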

[3] = test system: Staphylococcus aureus; test: Antimicrobial activity against extended spectrum beta-lactamases-producing methicillin-resistant Staphylococcus aureus 10-15 after 18-24 hrs by two-fold serial dilution method; outline: as §2
[4] = test system: Staphylococcus aureus; test: Antimicrobial activity against extended spectrum beta-lactamases-producing methicillin-sensitive Staphylococcus aureus 10-13 after 18-24 hrs by two-fold serial dilution method; outline: as §1
[5] = test system: Staphylococcus aureus; test: Antimicrobial activity against extended spectrum beta-lactamases-producing methicillin-sensitive Staphylococcus aureus 10-14 after 18-24 hrs by two-fold serial dilution method; outline: as §1
[6] = test system: Staphylococcus epidermidis; test: Antimicrobial activity against extended spectrum beta-lactamases-producing methicillin-resistant Staphylococcus epidermidis 10-10 after 18-24 hrs by two-fold serial dilution method; outline: as §2
[7] = test system: Staphylococcus epidermidis; test: Antimicrobial activity against extended spectrum beta-lactamases-producing methicillin-resistant Staphylococcus epidermidis 10-13 after 18-24 hrs by two-fold serial dilution method; outline: as §2
[8] = test system: Staphylococcus epidermidis; test: Antimicrobial activity against extended spectrum beta-lactamases-producing methicillin-sensitive Staphylococcus epidermidis 10-11 after 18-24 hrs by two-fold serial dilution method; outline: as §1
[9] = test system: Staphylococcus epidermidis; test: Antimicrobial activity against extended spectrum beta-lactamases-producing methicillin-sensitive Staphylococcus epidermidis 10-13 after 18-24 hrs by two-fold serial dilution method; outline: as §1
[10] = test system: Staphylococcus epidermidis; test: Antimicrobial activity against extended spectrum beta-lactamases-producing methicillin-sensitive Staphylococcus epidermidis 10-15 after 18-24 hrs by two-fold serial dilution method; outline: as §1
[11] = test system: Enterococcus faecalis; test: Antimicrobial activity against Enterococcus faecalis 10-5 after 18-24 hrs by two-fold serial dilution method; outline: as §1
[12] = test system: Enterococcus faecalis; test: Antimicrobial activity against Enterococcus faecalis 10-6 after 18-24 hrs by two-fold serial dilution method; outline: as §1
[13] = test system: Enterococcus faecalis; test: Antimicrobial activity against Enterococcus faecalis 10-7 after 18-24 hrs by two-fold serial dilution method; outline: as §1
[14] = test system: Enterococcus faecium; test: Antimicrobial activity against Enterococcus faecium 10-5 after 18-24 hrs by two-fold serial dilution method; outline: as §1
[15] = test system: Enterococcus faecium; test: Antimicrobial activity against Enterococcus faecium 10-9 after 18-24 hrs by two-fold serial dilution method; outline: as §1
[16] = test system: Streptococcus pneumoniae; test: Antimicrobial activity against extended spectrum beta-lactamases-producing Streptococcus pneumoniae 10-1 after 18-24 hrs by two-fold serial dilution method; outline: as §1
[17] = test system: Streptococcus pneumoniae; test: Antimicrobial activity against extended spectrum beta-lactamases-producing Streptococcus pneumoniae 10-4 after 18-24 hrs by two-fold serial dilution method; outline: as §1
[18] = test system: Escherichia coli; test: Antimicrobial activity against Escherichia coli ATCC 25922 after 18-24 hrs by two-fold serial dilution method; outline: as §1
[19] = test system: Escherichia coli; test: Antimicrobial activity against Escherichia coli 10-1 after 18-24 hrs by two-fold serial dilution method; outline: as §1
[20] = test system: Escherichia coli; test: Antimicrobial activity against Escherichia coli 10-2 after 18-24 hrs by two-fold serial dilution method; outline: as §1
[21] = test system: Escherichia coli; test: Antimicrobial activity against extended spectrum beta-lactamases-producing Escherichia coli 10-2 after 18-24 hrs by two-fold serial dilution method; outline: as §1
[22] = test system: Escherichia coli; test: Antimicrobial activity against Escherichia coli 10-3 after 18-24 hrs by two-fold serial dilution method; outline: as §1
[23] = test system: Escherichia coli; test: Antimicrobial activity against extended spectrum beta-lactamases-producing Escherichia coli 10-3 after 18-24 hrs by two-fold serial dilution method; outline: as §1
[24] = test system: Escherichia coli; test: Antimicrobial activity against extended spectrum beta-lactamases-producing Escherichia coli 10-4 after 18-24 hrs by two-fold serial dilution method; outline: as §1
[25] = test system: Klebsiella pneumoniae; test: Antimicrobial activity against extended spectrum beta-lactamases-producing Klebsiella pneumoniae 10-1 after 18-24 hrs by two-fold serial dilution method; outline: as §1
[26] = test system: Klebsiella pneumoniae; test: Antimicrobial activity against Klebsiella pneumoniae 10-2 after 18-24 hrs by two-fold serial dilution method; outline: as §1
[27] = test system: Klebsiella pneumoniae; test: Antimicrobial activity against extended spectrum beta-lactamases-producing Klebsiella pneumoniae 10-2 after 18-24 hrs by two-fold serial dilution method; outline: as §1
[28] = test system: Klebsiella pneumoniae; test: Antimicrobial activity against Klebsiella pneumoniae 10-3 after 18-24 hrs by two-fold serial dilution method; outline: as §1
[29] = test system: Klebsiella pneumoniae; test: Antimicrobial activity against extended spectrum beta-lactamases-producing Klebsiella pneumoniae 10-3 after 18-24 hrs by two-fold serial dilution method; outline: as §1
[30] = test system: Klebsiella pneumoniae; test: Antimicrobial activity against Klebsiella pneumoniae 10-4 after 18-24 hrs by two-fold serial dilution method; outline: as §1
[31] = test system: Pseudomonas aeruginosa; test: Antimicrobial activity against Pseudomonas aeruginosa 10-12 after 18-24 hrs by two-fold serial dilution method; outline: as §1
[32] = test system: Pseudomonas aeruginosa; test: Antimicrobial activity against extended spectrum beta-lactamases-producing Pseudomonas aeruginosa 10-5 after 18-24 hrs by two-fold serial dilution method; outline: as §1
[33] = test system: Pseudomonas aeruginosa; test: Antimicrobial activity against extended spectrum beta-lactamases-producing Pseudomonas aeruginosa 10-9 after 18-24 hrs by two-fold serial dilution method; outline: as §1
[34] = test system: Pseudomonas aeruginosa; test: Antimicrobial activity against extended spectrum beta-lactamases-producing Pseudomonas aeruginosa 10-15 after 18-24 hrs by two-fold serial dilution method; outline: as §1
[35] = test system: Pseudomonas aeruginosa; test: Antimicrobial activity against extended spectrum beta-lactamases-producing Pseudomonas aeruginosa 10-18 after 18-24 hrs by two-fold serial dilution method; outline: as §1
[36] = test system: Pseudomonas aeruginosa; test: Antimicrobial activity against extended spectrum beta-lactamases-producing Pseudomonas aeruginosa 10-20 after 18-24 hrs by two-fold serial dilution method; outline: as §1

CS(=O)(=O)O.NCC1CN(c2nc3c(cc2F)c(=O)c(C(=O)O)cn3C2CC2)C/C1=N\OCc1ccc2c(c1)OCO2 (racemic)
MIC [1]: 0.06 µg/mL
MIC [2]: 1 µg/mL
MIC [3]: 0.5 µg/mL
MIC [4]: 0.5 µg/mL
MIC [5]: 0.03 µg/mL
MIC [6]: 1 µg/mL
MIC [7]: 0.5 µg/mL
MIC [8]: 2 µg/mL
MIC [9]: 1 µg/mL
MIC [10]: 4 µg/mL
MIC [11]: 0.5 µg/mL
MIC [12]: 2 µg/mL
MIC [13]: 1 µg/mL
MIC [14]: 4 µg/mL
MIC [15]: 4 µg/mL
MIC [16]: 1 µg/mL
MIC [17]: 2 µg/mL
MIC [18]: 0.125 µg/mL
MIC [19]: 32 µg/mL
MIC [20]: 2 µg/mL
MIC [21]: > 128 µg/mL
MIC [22]: 8 µg/mL
MIC [23]: 16 µg/mL
MIC [24]: 2 µg/mL
MIC [25]: 128 µg/mL
MIC [26]: 2 µg/mL
MIC [27]: > 128 µg/mL
MIC [28]: 2 µg/mL
MIC [29]: 128 µg/mL
MIC [30]: > 128 µg/mL
MIC [31]: 0.06 µg/mL
MIC [32]: 8 µg/mL
MIC [33]: 4 µg/mL
MIC [34]: 4 µg/mL
MIC [35]: 2 µg/mL
MIC [36]: 0.25 µg/mL

COc1cc(F)c(CO/N=C2\CN(c3nc4c(cc3F)c(=O)c(C(=O)O)cn4C3CC3)CC2CN)cc1OC.CS(=O)(=O)O (racemic)
MIC [1]: 0.03 µg/mL
MIC [2]: 1 µg/mL
MIC [3]: 0.125 µg/mL
MIC [4]: 0.03 µg/mL
MIC [5]: 0.03 µg/mL
MIC [6]: 0.5 µg/mL
MIC [7]: 0.25 µg/mL
MIC [8]: 1 µg/mL
MIC [9]: 0.03 µg/mL
MIC [10]: 2 µg/mL
MIC [11]: 0.25 µg/mL
MIC [12]: 2 µg/mL
MIC [13]: 1 µg/mL
MIC [14]: 4 µg/mL
MIC [15]: 8 µg/mL
MIC [16]: 0.25 µg/mL
MIC [17]: 0.03 µg/mL
MIC [18]: 0.125 µg/mL
MIC [19]: > 128 µg/mL
MIC [20]: > 128 µg/mL
MIC [21]: > 128 µg/mL
MIC [22]: > 128 µg/mL
MIC [23]: > 128 µg/mL
MIC [24]: > 128 µg/mL
MIC [25]: > 128 µg/mL
MIC [26]: > 128 µg/mL
MIC [27]: > 128 µg/mL
MIC [28]: > 128 µg/mL
MIC [29]: > 128 µg/mL
MIC [30]: > 128 µg/mL
MIC [31]: > 128 µg/mL
MIC [32]: > 128 µg/mL
MIC [33]: > 128 µg/mL
MIC [34]: > 128 µg/mL
MIC [35]: > 128 µg/mL
MIC [36]: > 128 µg/mL

CS(=O)(=O)O.NCC1CN(c2nc3c(cc2F)c(=O)c(C(=O)O)cn3C2CC2)C/C1=N\OCc1ccc(OCc2ccccc2)cc1 (racemic)
MIC [1]: 2 µg/mL
MIC [2]: 4 µg/mL
MIC [3]: 8 µg/mL
MIC [4]: 1 µg/mL
MIC [5]: 1 µg/mL
MIC [6]: 4 µg/mL
MIC [7]: 4 µg/mL
MIC [8]: 1 µg/mL
MIC [9]: 16 µg/mL
MIC [10]: 4 µg/mL
MIC [11]: 8 µg/mL
MIC [12]: 32 µg/mL
MIC [13]: 16 µg/mL
MIC [14]: 32 µg/mL
MIC [15]: 32 µg/mL
MIC [16]: 2 µg/mL
MIC [17]: 8 µg/mL
MIC [18]: 4 µg/mL
MIC [19]: 0.03 µg/mL
MIC [20]: 0.25 µg/mL
MIC [21]: > 128 µg/mL
MIC [22]: 0.125 µg/mL
MIC [23]: > 128 µg/mL
MIC [24]: 0.06 µg/mL
MIC [25]: > 128 µg/mL
MIC [26]: 16 µg/mL
MIC [27]: > 128 µg/mL
MIC [28]: 2 µg/mL
MIC [29]: 8 µg/mL
MIC [30]: > 128 µg/mL
MIC [31]: 16 µg/mL
MIC [32]: 16 µg/mL
MIC [33]: 2 µg/mL
MIC [34]: 8 µg/mL
MIC [35]: 2 µg/mL
MIC [36]: 16 µg/mL
